From PubChem
SR-BI HDL uptake: inhibitors of mouse SR-BI mediated HDL lipid uptake. Q61009. ldlA[mSR-BI] CHO cells, DiI-HDL uptake fluorescence, 3 h. inhibition, % at 12.5 µM. 0.96% of 320,000 active. AID 488896;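 active means mean replicate inhibition of at least 70% and a set share of replicates each scoring 70 or more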
Kir21 inh: Kir2.1 (mouse) channel inhibition | P35561 | HEK293-Kir2.1, FluxOR thallium flux fluorescence; hits give low values | B-score at 10 µM | 0.85% of 310,000 active;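 active means fluorescence ratio B-score at or below minus 3 SD of library scores, with starting-brightness B-score within 2 SD, cut at about -4.2 in these data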;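 further: channel flux triggered by added potassium and thallium sulfate stimulus; B-score of peak minus minimum fluorescence over baseline after thallium stimulus; more negative B-score means stronger Kir2.1 block with less thallium influx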
Target sequence (P35561 whole entry, looked up): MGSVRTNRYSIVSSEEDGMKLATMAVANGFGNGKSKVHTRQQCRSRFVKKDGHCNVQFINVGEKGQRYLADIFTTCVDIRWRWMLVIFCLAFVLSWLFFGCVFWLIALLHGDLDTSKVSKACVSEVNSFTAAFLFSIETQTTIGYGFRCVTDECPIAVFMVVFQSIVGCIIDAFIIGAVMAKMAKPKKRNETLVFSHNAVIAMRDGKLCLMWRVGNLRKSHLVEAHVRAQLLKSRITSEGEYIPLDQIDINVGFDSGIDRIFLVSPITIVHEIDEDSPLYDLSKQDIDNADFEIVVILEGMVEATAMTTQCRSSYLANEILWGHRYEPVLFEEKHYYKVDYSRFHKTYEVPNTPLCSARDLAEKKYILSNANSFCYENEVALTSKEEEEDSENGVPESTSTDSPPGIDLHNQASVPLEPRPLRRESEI
TMEM16A act: activators or potentiators of mouse TMEM16A chloride channel; B-score at 10 µM; 0.3% of 340,000 active; Q8BHY3; HEK293 TMEM16A/YFP-H148Q/I152L, iodide quench fluorescence; hits give low values;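 active means fluorescence-ratio B-score plate-corrected deviation score at least 3 library SD below zero, with starting fluorescence score within 5 deviations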;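 further: channel opened by trigger with iodide after compound preincubation; score built on the fluorescence ratio of max minus min over baseline; more negative score means more quench and so TMEM16A activation or potentiation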
TMEM16A inh: blocks the mouse calcium-activated chloride channel TMEM16A. Q8BHY3. HEK293 TMEM16A/YFP iodide influx fluorescence, ionomycin. normalized B-score (activity score, 25-100; higher = stronger inhibition) at 10 µM. 1.2% of 310,000 active. AID 588511;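 active means ratio plate-corrected score three or more library SD toward inhibition, starting fluorescence score within five deviations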;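 further: score derived from kinetic fluorescence span divided by baseline fluorescence per well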
SR-BI DiI-HDL act: SR-BI HDL lipid transfer activation; CHO ldlA[mSR-BI] cells, DiI-HDL uptake fluorescence, 3 h; 100 = double the neutral-control signal; activation, % at 12.5 µM; 0.096% of 320,000 active;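 active means mean replicate activation of at least 60% and every replicate at or above 60%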
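Test system: SR-BI-overexpressing, LDLR-lacking CHO cells; Medium: Ham's F12 with 0.5% BSA, HEPES 25 mM, pH 7.4; Schedule: 3 h, 37 °C; Technique: bottom-read fluorescence, 550/595 nm.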
DNA FID counter: fluorescent intercalator displacement, NS3 helicase counter-screen; inhibition, % at 7.9 µM; 0.17% of 290,000 active; DNA fluorescent intercalator displacement, fluorescence; AID 1845; in the data active means inhibition above about 37%;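 further: higher means more ethidium bromide displaced from hairpin DNA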
A number is an active result; i = inactive; nt = not tested or not shown. Rows were chosen to be rich in hits. Some 3% of all compounds tested hit in one or more screens of this group.

SMILES	SR-BI HDL uptake	Kir21 inh	TMEM16A act	TMEM16A inh	SR-BI DiI-HDL act	DNA FID counter
Cc1c(-c2cccc(Cl)c2)nc2ccccc2c1C(=O)OC/C(O)=C(\C#N)c1nc2ccccc2[nH]1	i	i	i	i	i	i
CN(CC(=O)Nc1ccc(Cl)c(Cl)c1)C(=O)C1CCCC1	i	nt	i	nt	67	nt
Cc1cc(NC(=O)CON=C(N)CC(=O)Nc2ccccc2Cl)ccc1Br	i	nt	i	nt	i	nt
COc1ccc(OC)c(C2NC(=O)NC(C)=C2C(=O)OCc2ccccc2)c1 (stereo unspecified)	i	i	i	i	i	i
Cc1onc(-c2ccccc2Cl)c1C(=O)Nc1cccc2cccnc12	nt	i	i	100	nt	i
O=C(Cc1ccccc1[N+](=O)[O-])OCC(=O)c1ccccc1Br	i	nt	i	nt	i	nt
CCOC(=O)c1cnc(-n2nc(C)cc2C)nc1NCc1ccccc1	i	i	i	100	i	i
O=C(COC(=O)c1cc([N+](=O)[O-])ccc1N1CCOCC1)c1ccc(OC(F)F)cc1OC(F)F	76.2	i	i	i	i	nt
O=S(=O)(Cc1nnnn1-c1ccccc1)c1ccc(F)cc1	i	i	i	i	nt	i
Cc1ccc(OCCC(=O)Nc2ccc(S(=O)(=O)N3CCCC3)cc2)cc1	i	nt	i	nt	i	nt
CCN1C(=O)c2cccc3c(S(=O)(=O)Nc4nc(C)cs4)ccc1c23	i	i	-5.1	i	i	i
CCNS(=O)(=O)c1cc(OC)ccc1OC	i	i	i	i	i	38
C#CCOCCOCCOCCNc1nc(N2CCN(C(=O)C(Cc3ccc(O)cc3)n3cc(C(N)CC(C)C)nn3)CC2)nc(N2CCN(C(=O)C(Cc3cc4ccccc4[nH]3)n3cc(C(N)C(C)CC)nn3)CC2)n1 (stereo unspecified)	nt	i	nt	i	nt	i
O=C(NCC1CCCO1)c1ccccc1-c1nc(-c2ccc(F)cc2)no1 (stereo unspecified)	i	i	i	100	i	i
COc1ccc(C(=O)C(CCC(CNC(C)(C)C)C(=O)c2ccc(OC)cc2)CNC(C)(C)C)cc1 (stereo unspecified)	i	i	i	i	i	43
COc1ccccc1NC(=O)c1sc2ncn(CC(=O)N3CCC(C)CC3)c(=O)c2c1C	i	i	i	i	i	i
COc1ccc(CCNC(=O)C2CC3Cn4c(nc5ccccc54)C3N2c2ccccc2)cc1 (stereo unspecified)	i	i	i	i	i	nt
COc1ccc(/C=N/Nc2nc(C)cc(-c3ccccc3)n2)c(OC)c1	73.8	i	i	i	i	i
O=C(CSc1ccc(Cl)cc1)N1CCC(c2nc3ccccc3s2)CC1	i	i	i	100	i	i
CCN(Cc1cc2ccccc2[nH]c1=O)C(=O)C(C)C	i	i	-4.8	i	i	i
CC1CCCC(C)N1C(=O)COc1ccc(C(=O)Nc2ccccc2N2CCOCC2)cc1 (stereo unspecified)	82	i	i	i	i	i
CN(C)CCCNc1nc(-c2ccccc2)nc2ccccc12	i	i	i	i	i	58
C=CCn1c(SCC(=O)N2CCN(c3ccc(F)cc3)CC2)nnc1-c1ccco1	i	i	i	25	i	i
C/C=C/c1ccc(OCc2cc(=O)n3cc(C)ccc3n2)c(OC)c1	nt	i	i	i	nt	i
CCCOc1ccc(/C=N/Nc2ccccc2[N+](=O)[O-])c(OCCC)c1	104.0	i	i	i	i	i
SMILES	SR-BI HDL uptake	Kir21 inh	TMEM16A act	TMEM16A inh	SR-BI DiI-HDL act	DNA FID counter
Cc1[nH]c2ccccc2c1/C=N/Nc1nc(Nc2ccccc2)nc(N2CCOCC2)n1	129.9	i	i	i	i	i
O=C(NNC(=S)Nc1cccc(C(F)(F)F)c1)c1cccc(Cl)c1	i	i	i	i	i	i
CC(C)(C)[C@H]1COC(=O)[C@@H](NC(=O)OCC2c3ccccc3-c3ccccc32)C/C=C\C[C@@H](CC(=O)N[C@@H](CO)Cc2ccccc2)C(=O)N1	i	nt	i	nt	i	nt
Clc1ccc(OCCCNCc2ccccc2)c(Br)c1	i	-16.1	i	i	i	i
CCOC(=O)Cc1csc(SCC(=O)Nc2oc(C)c3c(C)n[nH]c(=O)c23)n1	i	nt	i	nt	i	nt
COc1ccc(-c2cc(OC)c3ccccc3n2)cc1	i	i	i	i	i	i
COC(=O)NC(=C(Cl)Cl)S(=O)(=O)c1ccccc1	i	nt	i	i	73	i
COC(=O)[C@]1(C)N[C@H](CN(C)C(=O)c2ccc(F)cc2)[C@@H]2C(=O)N(C)C(=O)[C@@H]21	i	nt	nt	nt	i	nt
O=c1c(Cc2ccc(Cl)cc2Cl)c(O)ccn1Cc1ccncc1	i	i	i	i	i	i
COc1ccc(C(=O)NCc2nnc(SCC(=O)Nc3cc(Cl)ccc3OC)o2)cc1	i	i	i	i	i	i
CCCS(=O)(=O)N1CCN(Cc2ccc3c(c2)c2ccccc2n3CC)CC1	i	-5.92	i	i	i	i
O=C(COc1ccc(F)cc1Cl)Nc1cccc(S(=O)(=O)N2CCCCCC2)c1	i	nt	i	nt	i	nt
COc1ccc(CC(=O)Nc2ccccc2N2CCCC2)cc1OC	i	-4.45	i	i	i	i
CCN(CC(=O)NCc1cccs1)C(=O)c1cccc(S(=O)(=O)Nc2ccccc2Cl)c1	i	i	i	i	i	nt
COc1ccc(CCNCc2ccc(OCc3ccccc3)cc2)cc1	i	-5.44	i	i	i	i
C[C@@]12C(=O)N(Cc3ccc(F)cc3)CC(=O)N1[C@H]1c3cc(Cl)ccc3OC[C@@H]1[C@@H]2c1ccccc1	i	nt	i	nt	i	nt
CC(C(=O)NC1CCCCC1)N(Cc1ccccc1)C(=O)c1snc(C(N)=O)c1N (stereo unspecified)	nt	i	i	i	nt	i
COC(=O)c1ccc(C)cc1	i	nt	i	nt	i	nt
CCCNC(=O)c1ccc2c(c1)S(=O)(=O)c1ccccc1C2=O	i	i	i	i	i	i
COc1ccc(CNCCc2ccc(Cl)cc2)cc1OCc1ccccc1	i	-6.39	i	100	i	i
CCc1ccc(NC(=O)C(CC)Sc2nc3ccsc3c(=O)n2CCC(=O)O)cc1 (stereo unspecified)	i	i	i	i	i	i
NS(=O)(=O)c1ccc(-c2ccc(/C=C3\SC(=S)N(C4CCS(=O)(=O)C4)C3=O)o2)cc1 (stereo unspecified)	i	i	-5	i	i	i
COc1ccc(-c2cc3cc(OC)c(OC)cc3c(C)n2)cc1	80.1	i	i	i	i	i
O=C(Nc1ccc(-c2csc(Nc3ccccc3)n2)cc1)c1ccccc1	86.0	i	i	i	i	i
C=CCn1c(SCC(=O)Nc2ccc(N3CCOCC3)cc2)nnc1-c1ccco1	i	i	i	i	i	i
Cc1ccc(NC(=O)/C=C/c2ccc(S(=O)(=O)N3CCOCC3)cc2)cc1S(=O)(=O)N(C)C	85.8	nt	nt	nt	i	nt
CCN(CC)C1CCN(Cc2c(C(=O)N3CCCCCCC3)nc3ccc(Cl)cn23)C1 (stereo unspecified)	i	i	i	i	i	i
